According to ChEMBL document CHEMBL3045292, “Synthesis and herbicidal activity of 2-(7-fluoro-3-oxo- 3,4-dihydro-2H-benzo[b][1,4]oxazin-6-yl)isoindoline-1,3-diones” (J Agric Food Chem, 2005):

Columns and labels:
[1] = (§1) Phytotoxicity against Triticum aestivum (wheat) assessed as growth inhibition at 30 g/ha post-emergence treatment measured after 15 days by crop-selectivity assay; format: organism-based; conditions: in vivo, 30 g/ha, read-out: GI
[2] = (§2) Phytotoxicity against Zea mays (maize) assessed as growth inhibition at 150 g/ha pre-emergence treatment measured after 15 days by crop-selectivity assay; format: organism-based; conditions: in vivo, 150 g/ha, read-out: GI
In short: (§3)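 Compounds were formulated as 100 g/L emulsifiable concentrates, with DMF as solvent and Tween-80 as emulsifier, then diluted in water to the required rate. They were sprayed on pot-grown plants in a greenhouse, in clay soil (pH 6.5, 1.6% organic matter, 37.3% clay, CEC 12.1 cmol/kg). Untreated and DMF-treated plants served as controls. Percent growth inhibition was scored visually 15 days after treatment.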

[3] = Phytotoxicity against Glycine max (soybean) assessed as growth inhibition at 150 g/ha pre-emergence treatment measured after 15 days by crop-selectivity assay; format: organism-based; conditions: in vivo, read-out: GI
[4] = (§4) Phytotoxicity against Zea mays (maize) assessed as growth inhibition at 75 g/ha pre-emergence treatment measured after 15 days by crop-selectivity assay; format: organism-based; conditions: in vivo, 75 g/ha, read-out: GI; in short: as §3
[5] = Phytotoxicity against Triticum aestivum (wheat) assessed as growth inhibition at 75 g/ha pre-emergence treatment measured after 15 days by crop-selectivity assay; format: organism-based; conditions: in vivo, read-out: GI; in short: as §3
[6] = (§5) Phytotoxicity against Glycine max (soybean) assessed as growth inhibition at 75 g/ha pre-emergence treatment measured after 15 days by crop-selectivity assay; format: organism-based; conditions: in vivo, 75 g/ha, read-out: GI
Zea mays [7] = assay: Phytotoxicity against Zea mays (maize) assessed as growth inhibition at 30 g/ha pre-emergence treatment measured after 15 days by crop-selectivity assay; format: organism-based; conditions: in vivo, other, 360 h; in short: as §3
[8] = (§6) Phytotoxicity against Triticum aestivum (wheat) assessed as growth inhibition at 30 g/ha pre-emergence treatment measured after 15 days by crop-selectivity assay; format: organism-based; conditions: in vivo, 30 g/ha, read-out: GI; in short: as §3
[9] = Phytotoxicity against Brassica rapa subsp. oleifera assessed as growth inhibition at 30 g/ha pre-emergence treatment measured after 15 days by crop-selectivity assay; format: organism-based; conditions: in vivo, read-out: GI
Zea mays [10] = assay: Phytotoxicity against Zea mays (maize) assessed as growth inhibition at 15 g/ha pre-emergence treatment measured after 15 days by crop-selectivity assay; format: organism-based; conditions: in vivo, other, 360 h; in short: as §3
Gossypium [11] = assay: Phytotoxicity against Gossypium (cotton) assessed as growth inhibition at 30 g/ha pre-emergence treatment measured after 15 days by crop-selectivity assay; format: organism-based; conditions: in vivo, other, 360 h
[12] = (§7) Phytotoxicity against Triticum aestivum (wheat) assessed as growth inhibition at 15 g/ha pre-emergence treatment measured after 15 days by crop-selectivity assay; format: organism-based; conditions: in vivo, 15 g/ha, read-out: GI
Glycine max [13] = assay: Phytotoxicity against Glycine max (soybean) assessed as growth inhibition at 15 g/ha pre-emergence treatment measured after 15 days by crop-selectivity assay; format: organism-based; conditions: in vivo, other, 360 h
Gossypium [14] = assay: Phytotoxicity against Gossypium (cotton) assessed as growth inhibition at 15 g/ha pre-emergence treatment measured after 15 days by crop-selectivity assay; format: organism-based; conditions: in vivo, other, 360 h
Zea mays [15] = assay: Phytotoxicity against Zea mays (maize) assessed as growth inhibition at 7.5 g/ha pre-emergence treatment measured after 15 days by crop-selectivity assay; format: organism-based; conditions: in vivo, other, 360 h; in short: as §3
[16] = Phytotoxicity against Zea mays (maize) assessed as growth inhibition at 15 g/ha post-emergence treatment measured after 15 days by crop-selectivity assay; format: organism-based; conditions: in vivo, read-out: GI; in short: as §3
[17] = (§8) Phytotoxicity against Triticum aestivum (wheat) assessed as growth inhibition at 15 g/ha post-emergence treatment measured after 15 days by crop-selectivity assay; format: organism-based; conditions: in vivo, 15 g/ha, read-out: GI
[18] = (§9) Phytotoxicity against Oryza sativa (rice) assessed as growth inhibition at 7.5 g/ha pre-emergence treatment measured after 15 days by crop-selectivity assay; format: organism-based; conditions: in vivo, 7.5 g/ha, read-out: GI
[19] = system: Brassica rapa subsp. oleifera; assay: Phytotoxicity against Brassica rapa subsp. oleifera assessed as growth inhibition at 7.5 g/ha pre-emergence treatment measured after 15 days by crop-selectivity assay; format: organism-based; conditions: in vivo, other, 360 h
Digitaria sanguinalis = assay: Herbicidal activity against crabgrass Digitaria sanguinalis(hairy crabgrass) assessed as weed growth inhibition at post-emergence treatment […]; format: functional, organism-based
In short: (§10)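 Pot-grown plants in the greenhouse, in clay soil (pH 6.5, 1.6% organic matter, 37.3% clay, CEC 12.1 cmol/kg). Compound was made up as a 100 g/L emulsified concentrate (DMF, Tween-80), diluted in water and sprayed at 75 g ai/ha. Pre-emergence spraying was 24 h after sowing; post-emergence at two-leaf (dicots) or one-leaf (monocots) stage. Untreated and DMF controls. Percent growth inhibition scored visually 15 days post-treatment.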

[20] = (§11) Phytotoxicity against Triticum aestivum (wheat) assessed as growth inhibition at 7.5 g/ha post-emergence treatment measured after 15 days by crop-selectivity assay; format: organism-based; conditions: in vivo, 7.5 g/ha, read-out: GI; in short: as §3
[21] = (§12) Phytotoxicity against Oryza sativa (rice) assessed as growth inhibition at 7.5 g/ha post-emergence treatment measured after 15 days by crop-selectivity assay; format: organism-based; conditions: in vivo, 7.5 g/ha, read-out: GI
Amaranthus blitum = assay: Herbicidal activity against Amaranthus blitum assessed as weed growth inhibition at 75 g/ha pre-emergence treatment […]; format: functional; conditions: read-out: GI; in short: as §10
Triticum aestivum [22] = assay: as §1; format: organism-based; conditions: in vivo, other, 360 h
Zea mays [23] = assay: as §2; format: organism-based; conditions: in vivo, other, 360 h; in short: as §3
Zea mays [24] = assay: as §4; format: organism-based; conditions: in vivo, other, 360 h; in short: as §3
Glycine max [25] = assay: as §5; format: organism-based; conditions: in vivo, other, 360 h
Triticum aestivum [26] = assay: as §6; format: organism-based; conditions: in vivo, other, 360 h; in short: as §3
Triticum aestivum [27] = assay: as §7; format: organism-based; conditions: in vivo, other, 360 h
Triticum aestivum [28] = assay: as §8; format: organism-based; conditions: in vivo, other, 360 h
Oryza sativa [29] = assay: as §9; format: organism-based; conditions: in vivo, other, 360 h
Triticum aestivum [30] = assay: as §11; format: organism-based; conditions: in vivo, other, 360 h; in short: as §3
Oryza sativa [31] = assay: as §12; format: organism-based; conditions: in vivo, other, 360 h

C#CCN1C(=O)COc2cc(F)c(N3C(=O)C4=C(CCCC4)C3=O)cc21 [FLUMIOXAZIN]
inhibition at 360 h [1]: > 10%
inhibition at 360 h [2]: 1%
inhibition at 360 h [3]: > 10%
inhibition at 360 h [4]: 1%
inhibition at 360 h [5]: > 10%
inhibition at 360 h [6]: > 10%
growth inhibition (GI) (Zea mays [7]): Non-toxic
inhibition at 360 h [8]: > 10%
inhibition at 360 h [9]: > 10%
growth inhibition (GI) (Zea mays [10]): Non-toxic
growth inhibition (GI) (Gossypium [11]): Non-toxic
inhibition at 360 h [12]: > 10%
growth inhibition (GI) (Glycine max [13]): Non-toxic
growth inhibition (GI) (Gossypium [14]): Non-toxic
growth inhibition (GI) (Zea mays [15]): Non-toxic
inhibition at 360 h [16]: > 10%
inhibition at 360 h [17]: > 10%
inhibition at 360 h [18]: > 10%
growth inhibition (GI) [19]: Non-toxic
IC50 (Digitaria sanguinalis): 2.5 g/ha
inhibition at 360 h [20]: > 10%
inhibition at 360 h [21]: > 10%
inhibition of growth at 75 g/ha (Amaranthus blitum): > 80%

C#CCN1C(=O)COc2cc(F)c(N3C(=O)c4ccc(F)cc4C3=O)cc21
growth inhibition (GI) (Triticum aestivum [22]): Non-toxic
growth inhibition (GI) (Zea mays [23]): Non-toxic
inhibition at 360 h [3]: > 10%
growth inhibition (GI) (Zea mays [24]): Non-toxic
inhibition at 360 h [5]: > 10%
growth inhibition (GI) (Glycine max [25]): Non-toxic
growth inhibition (GI) (Zea mays [7]): Non-toxic
growth inhibition (GI) (Triticum aestivum [26]): Non-toxic
inhibition at 360 h [9]: > 10%
growth inhibition (GI) (Zea mays [10]): Non-toxic
growth inhibition (GI) (Gossypium [11]): Non-toxic
growth inhibition (GI) (Triticum aestivum [27]): Non-toxic
growth inhibition (GI) (Glycine max [13]): Non-toxic
growth inhibition (GI) (Gossypium [14]): Non-toxic
growth inhibition (GI) (Zea mays [15]): Non-toxic
inhibition at 360 h [16]: 1%
growth inhibition (GI) (Triticum aestivum [28]): Non-toxic
growth inhibition (GI) (Oryza sativa [29]): Non-toxic
growth inhibition (GI) [19]: Non-toxic
IC50 (Digitaria sanguinalis): 4.8 g/ha
growth inhibition (GI) (Triticum aestivum [30]): Non-toxic
growth inhibition (GI) (Oryza sativa [31]): Non-toxic
inhibition of growth at 75 g/ha (Amaranthus blitum): > 80%
